GRK2 inh – blocks RNA aptamer binding to human GRK2; bead flow cytometry, FAM-aptamer displacement from GRK2; inhibition of aptamer binding, % at 10 µM; 330,000 compounds, 0.59% hits;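 active = inhibition of aptamer binding above 40%, roughly 3 SD of noise, on plates passing a quality check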;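 note: median bead fluorescence of bound FAM aptamer so fluorescent compounds give negative values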
VLA-4 inh – inhibition in a human VLA-4 binding assay; P13612; VLA-4 expressing cells, ligand binding flow cytometry; inhibition, % (about 7 µM as worked out from the volumes in the protocol); 330,000 compounds, 0.2% hits; in the data active = inhibition above about 50%
JMJD2C inh – inhibitors of human GASC-1 (JMJD2C) demethylase. GST-JMJD2C(1-420) H3K9me3 demethylation, DELFIA europium. inhibition, % at 2.35 µM. 330,000 compounds, 0.069% hits;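 active = more than half of a compound's replicate wells show inhibition beyond 50%, single wells judged on their own value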;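 note: signal counts dimethyl H3K9 product captured on neutravidin plate; 0% = median of DMSO wells and 100% = 0.3 times that DMSO median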
Target sequence (Q9H3R0 1-420 limits assumed): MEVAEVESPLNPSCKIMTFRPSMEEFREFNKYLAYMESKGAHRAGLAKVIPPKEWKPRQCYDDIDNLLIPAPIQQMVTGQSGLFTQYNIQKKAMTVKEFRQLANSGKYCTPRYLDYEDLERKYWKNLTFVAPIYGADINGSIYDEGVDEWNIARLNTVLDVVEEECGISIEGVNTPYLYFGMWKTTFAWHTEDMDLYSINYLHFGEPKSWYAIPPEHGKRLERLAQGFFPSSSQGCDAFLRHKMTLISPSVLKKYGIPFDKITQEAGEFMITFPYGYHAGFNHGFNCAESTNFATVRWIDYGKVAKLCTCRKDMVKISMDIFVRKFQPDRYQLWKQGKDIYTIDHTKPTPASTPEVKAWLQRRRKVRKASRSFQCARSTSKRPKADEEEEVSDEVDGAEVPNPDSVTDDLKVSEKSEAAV
Lipid droplet – hepatic lipid droplet formation modulation. AML12 mouse hepatocytes, oleate lipid droplets, BODIPY imaging. inhibition, % at 6.5 µM. 240,000 compounds, 0.4% hits;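 active = lipid droplet intensity inhibited by at least 50%, with more than 500 cells counted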
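Assay system: AML12 hepatocytes (mouse) / Also added: 100 µM oleic acid challenge / Times: overnight treatment with compound plus oleate / Detection: high-content imaging of BODIPY-stained droplets and DAPI nuclei / Evaluation: % inhibition of lipid droplet signal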
proCasp3 act – activators of human procaspase-3; P42574; recombinant procaspase-3 D3A, Ac-DEVD-pNA absorbance 405 nm; activation, % at 8.5 µM; 330,000 compounds, 0.11% hits; AID 463141;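 active = activation above the mean of all tested compounds plus 3 SD, cut at about 21% in these data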;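 note: 0% = DMSO alone and 100% = DMSO wells spiked with extra 5 µM PC-3 D3A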
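Assay system: Autoprocessing-dead procaspase-3 D3A mutant enzyme; also added: Ac-DEVD-pNA; doses: one concentration, 8.5 µM nominal, 0.8% DMSO; times: 1 h compound preincubation, 2 h substrate hydrolysis at 25 °C; technique: 405 nm absorbance of p-nitroaniline, reads at 0 and 120 min; measure: % activation between DMSO and enzyme-spiked controls; repeats: single replicate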
proCasp7 act – counter-screen: procaspase-7 (human) activation | P55210 | recombinant procaspase-7, Ac-DEVD-pNA absorbance 405 nm; D23A/D198A/D206A triple mutant, cannot self-cleave; scale: DMSO 0, 5 µM enzyme 100 | activation, % at 8.5 µM | 330,000 compounds, 0.093% hits | AID 463210;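 active = percent activation above the screen-wide mean plus 3 SD, cut at about 25% in these data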
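signal = Epi-absorbance of released pNA at 405 nm, two timepoints | assay system = Uncleavable procaspase-7 mutant enzyme | reagent = Ac-DEVD-pNA substrate, 400 µM as added | times = 1 h enzyme–compound preincubation and 2 h substrate reaction, both 25 °C | benchmarks = low DMSO alone, high DMSO plus 5 µM PC-7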
GRK2 inh confirm – human GRK2 inhibition confirmation, cherry pick 1 | shares compounds with GRK2 inh | bead-bound GRK2, FAM-aptamer displacement, flow cytometry | aptamer displacement, % at 10 µM | 2,000 compounds, 4% hits | AID 504451;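 active = aptamer displacement above 40%, near three times the noise of non-fluorescent compounds, on plates passing quality checks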;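 note: negative values mostly reflect intrinsic compound fluorescence rather than true enhancement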
FAM quench CP1 – aptamer fluorescence quenching in GRK2 counter-screen. 2,000 tested, under 10 active. Carboxyfluorescein RNA aptamer on beads, flow cytometry quenching; hits give low values. AID 504580. fluorescence response (% of DMSO), % at 10 µM. shares compounds with GRK2 inh;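 active = compounds that quench the bead-bound fluorescent RNA probe, cutting fluorescence to under half of the solvent control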;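 note: counterscreen run without GRK2 so only probe quenching by compound is measured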
GRK2 CP2 – human GRK2 inhibition confirmation, cherry pick 2. shares compounds with GRK2 inh. bead-bound GRK2, FAM-aptamer displacement, flow cytometry. inhibition of aptamer binding, % at 10 µM. 360 tested, under 10 active. AID 504782;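 active = inhibition of aptamer binding above 40%, about triple the noise seen with nonglowing compounds, on plates passing quality control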;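 note: negative values mostly come from compounds that fluoresce themselves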
FAM quench SP – aptamer fluorescence quenching in GRK2 counter-screen. shares compounds with GRK2 inh. 360 tested, under 10 active. AID 588494. fluorescence response vs DMSO, % at 10 µM. carboxyfluorescein RNA aptamer beads, flow cytometry quenching; hits give low values;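 active = response vs DMSO under 50%, meaning signal dropped by over half, treated as fluorescence quencher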;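 note: labelled aptamer on streptavidin beads without GRK2 as a quench counter-screen; 100% = bead fluorescence of DMSO wells and lower means quenching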
Numbers without * were called inactive; nt = not tested or not shown. A selection: hits, their analogues and other compounds. The true share with any hit is near 1.3%.

SMILES | GRK2 inh | VLA-4 inh | JMJD2C inh | Lipid droplet | proCasp3 act | proCasp7 act | GRK2 inh confirm | FAM quench CP1 | others
Cc1ccc(N2C(=O)C3C4C=CC(C4)C3C2=O)cc1C (stereo unspecified) | 0.0 | -1.6 | -4.9 | nt | -5.1 | 5.2 | nt | nt
CC1CCCCC1NC(=O)COC(=O)c1ccc2c(=O)n3c(nc2c1)CCC3 (stereo unspecified) | 0.0 | 3.1 | 3.6 | nt | 9.2 | 12.9 | nt | nt
COc1nc(N)c(S(=O)(=O)c2ccc(C)cc2)cc1C#N | 11.0 | 3.9 | 7.3 | -21.0 | 11.1 | 4.5 | nt | nt
CCN(CC)S(=O)(=O)c1ccc(N2CCOCC2)c(NC(=O)COc2ccccc2C)c1 | 74.0* | 9.6 | 0.4 | nt | 8.2 | 0.4 | -1.1 | 99.6
Cc1cccc(C(=O)n2c(=S)nc3ccccn32)c1 | 49.0* | 1.6 | -31.6 | 4.3 | -3.9 | -20.3 | -14.6 | 97.2
Cc1cc(OCC(=O)Nn2cnnc2)ccc1Br | 71.0* | 12.6 | 2.7 | nt | -9.5 | 4.2 | 5.5 | 97.7
O=C(C1CCC(=O)N(C2CC2)C1)N1CCC(Oc2cccc(C(F)(F)F)c2)CC1 (stereo unspecified) | nt | nt | -11.9 | -9.2 | nt | nt | nt | nt
Cc1onc(-c2c(F)cccc2Cl)c1C(=O)OCc1nnc(-c2ccccc2)o1 | 0.0 | -11.8 | -2.2 | nt | 6.9 | -6.2 | nt | nt
CN(Cc1cccnc1)Cc1c(C(=O)N2CCc3ccccc3C2)nc2ccc(Cl)cn12 | 93.0* | -0.7 | 2.5 | -1.6 | 3.5 | -6.7 | -1.0 | 100.5
CCNc1nc(NCC)n2c(SCC(=O)Nc3ccc(OC(F)F)cc3)nnc2n1 | nt | nt | 1.5 | nt | nt | nt | nt | nt
COC(=O)[C@]1(C)N[C@H](CN(C)S(=O)(=O)c2ccc(F)cc2)[C@@H]2C(=O)N(C)C(=O)[C@@H]21 | 8.0 | -5.0 | 35.4 | nt | 0.8 | 4.0 | nt | nt
CC(NC(=O)Nc1ccc(F)cc1F)c1ccc2c(c1)OCO2 (stereo unspecified) | 4.0 | 5.0 | -9.8 | -0.8 | 4.8 | 0.1 | nt | nt
Cc1ccc(-n2ncc3c(NCc4cccnc4)ncnc32)cc1C | 47.0* | 2.1 | 8.2 | 12.8 | -6.7 | 0.5 | -2.2 | 103.8
COc1cc(OC)cc(C(=O)Nc2ncn[nH]2)c1 | 77.0* | -7.7 | 8.2 | nt | 4.2 | 11.3 | -5.3 | 100.8
COCCNC(=O)C(c1ccccc1F)N(C(=O)C(=O)NC1CCCC1)C1CCCCC1 (stereo unspecified) | 0.0 | 33.5 | -15.2 | -0.2 | 4.1 | -6.1 | nt | nt
Cc1ccccc1-n1ccnc1SCC(=O)NC1CCCC1 | 49.0* | 12.3 | 26.2 | -2.5 | 18.1 | 4.5 | 1.7 | 99.6
O=c1cc(-c2ccc(O)c(O)c2)oc2cc(O[C@@H]3O[C@H](CO)[C@@H](O)[C@H](O)[C@H]3O)cc(O)c12 | 17.0 | 0.5 | -5.3 | nt | 3.4 | -0.8 | nt | nt
CCOC(=O)c1sc2nc3c(SCC(=O)O)cc(C(=O)c4ccccc4O)cn3c(=O)c2c1C | 63.0* | -52.0 | 7.3 | 7.2 | -11.8 | 5.2 | 17.4 | 98.0
Cc1ccc(NC(=O)CC2S/C(=N/N=C3/NC(=O)CS3)NC2=O)cc1 (stereo unspecified) | 91.0* | 7.9 | -3.9 | 7.1 | -3.2 | -12.2 | 2.9 | 99.1
CCc1nonc1NC(=O)COc1cc(C)c(Cl)c(C)c1 | 70.0* | 6.2 | 2.0 | -9.0 | 3.0 | 6.3 | -3.1 | 96.7

High-throughput results deposited in PubChem by several laboratories.
